Results pooled from the literature.
Lines come from different studies, so protocols differ.
Sample: plasma

CC(C)n1cc(C#N)c2cc(-n3cc(C(=O)O)cn3)ccc21 — Tmax (human; oral; 25 mg; single dose, fasted, healthy volunteers): 3.26 h
CC(=O)N(C)[C@H]1CCN(C(=O)c2cnc3c(c2)C[C@](C)(c2ccc(F)cc2)N3)C1 — Tmax (male human; oral; 15 mg; multiple doses, once daily, steady state): 1.14 h
COc1ccc2c(c1)CN(C(=O)CCN1CCC(Cc3ccccc3)CC1)CC[S@@+]2[O-] — Tmax (male human; intravenous; 0.15 mg/kg; healthy volunteers): 0 h
COc1ccc(-c2c(Nc3ccccn3)[nH]c3c(C4=CCCCC4)c(-c4ccccc4)nn3c2=O)cc1 — Tmax (human; oral; 200 mg twice daily; multiple doses, patients): 1 h
COc1ccc(F)cc1C(=O)NCc1ccc(-c2nn([C@@H](C)C(F)(F)F)c(N)c2C(N)=O)cc1 — Tmax (male human; oral; 200 mg; single dose): 5 h
OC[C@H]1O[C@@H](c2cc(Cc3ccc(C4CC4)cc3)c(Cl)c3c2CCO3)[C@H](O)[C@@H](O)[C@@H]1O — Tmax (human; oral; 0.3 mg; single dose, fed, healthy volunteers): 2 h
O=C(COc1ccc(Cl)cc1)NC12CC(c3nnc([C@H]4C[C@@H](OC(F)(F)F)C4)o3)(C1)C2 — Tmax (human; oral; 260 mg; multiple doses, once daily, steady state, healthy volunteers): 3 h
N#Cc1cccc(-c2ccc3ncc(-c4cc(F)cc(F)c4)c(N4CCC(N)CC4)c3c2)c1O — Tmax (male human; intravenous; 50 µg): 0.03 h
C[C@@H](Oc1ccc(S(C)(=O)=O)cc1C(=O)N1C[C@@H]2C[C@]2(c2cc(C(F)(F)F)on2)C1)C(F)(F)F — Tmax (human; oral; 10 mg; single dose, fasted): 3.5 h
